# Data published in PubChem BioAssay AID1230 (PCMD, 2008).
# The whole screen tested about 210,000 compounds, of which about 220 (0.1%) were called active.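 The calls were made as follows: active = signal enhancement of 30% or more; inactive = the rest.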 The list comes from a sample in which actives are over-represented; it also holds similar structures and randomly drawn compounds.
# Molecular target: E3 ubiquitin-protein ligase Mdm2 (Homo sapiens) (UniProt Q00987)
# Assay: MDM2-luciferase reporter signal enhancers, primary screen, MDM2 E3 ligase inhibitor project, cell-based, luminescence, 1536-well (AID 1230)
# Conditions: cell-based MDM2 ubiquitination luciferase reporter, 2 h; at 5 µM; stronger effect = higher value; 0 = plate control, 100 = twice control, blank-subtracted
# In short: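 Timing – 2 h compound exposure at 37 °C · Assay system – mammalian cells stably expressing self-ubiquitinating, self-degrading MDM2 E3–luciferase fusion · Amount – 2000 cells seeded into each well · Measure – % luminescence enhancement versus blank-corrected plate control mean · Measured by – SteadyLite luminescence, 15 min reagent step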
# Chain of E3 ubiquitin-protein ligase Mdm2 (Homo sapiens) (Q00987 whole entry, looked up): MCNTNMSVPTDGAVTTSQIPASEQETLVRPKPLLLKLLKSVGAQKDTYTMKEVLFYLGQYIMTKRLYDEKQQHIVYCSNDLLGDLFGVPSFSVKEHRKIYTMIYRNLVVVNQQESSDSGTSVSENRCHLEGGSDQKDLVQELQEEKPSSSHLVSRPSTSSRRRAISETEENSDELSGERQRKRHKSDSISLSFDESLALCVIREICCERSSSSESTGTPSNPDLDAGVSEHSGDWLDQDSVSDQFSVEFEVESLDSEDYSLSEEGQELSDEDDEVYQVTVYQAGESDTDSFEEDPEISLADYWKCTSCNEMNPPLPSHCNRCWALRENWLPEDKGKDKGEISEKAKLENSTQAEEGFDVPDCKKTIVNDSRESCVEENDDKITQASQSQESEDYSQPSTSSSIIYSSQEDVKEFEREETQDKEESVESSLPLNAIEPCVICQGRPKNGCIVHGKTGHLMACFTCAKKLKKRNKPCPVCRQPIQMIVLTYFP
row,Compound,signal enhancement
1,Cc1cc(C)nc(SCc2cn3c(C)cc(C)nc3n2)n1,-13.6% (inactive)
2,O=c1oc(-c2ccccc2NS(=O)(=O)c2ccc(Cl)cc2)nc2ccccc12,-16.5% (inactive)
3,O=c1[nH]n(-c2cccc(Cl)c2)c2ncccc12,-4.4% (inactive)
4,C/C(=N\NC(N)=S)c1cccnc1,54.3% (active)
5,Cc1cccc(N2CCN(Cc3nc(C4CC4)no3)CC2)n1,2.81% (inactive)
6,O=C1NNC(c2ccccc2)=N/C1=C\c1ccc(Cl)cc1,-9.72% (inactive)
7,Cc1cc(C)cc(OCC(=O)NNC(=O)c2cc3ccccc3oc2=O)c1,1.34% (inactive)
8,NS(=O)(=O)c1ccc(NC(=O)COC(=O)c2cc3ccccc3oc2=O)cc1,-3.08% (inactive)
9,Cn1c(=NC(=O)c2ccc3c(c2)OCCO3)sc2cc(S(C)(=O)=O)ccc21,37% (active)
10,CC(C)C[C@H](CO)Nc1nc(N(C)c2cccc(Cl)c2)c2ncn(C(C)C)c2n1,10% (inactive)
11,CCOC(=O)c1oc2c(CN3CCN(CCO)CC3)c(O)c(CC)cc2c(=O)c1-c1nc2ccccc2s1,-10.7% (inactive)
12,CC(=O)c1ccc2c(c1)OCCOCCOc1ccc(C(C)=O)cc1OCCOCCO2,-8.95% (inactive)
13,C/C(=N\NC(=O)c1cccnc1)c1ccc(-c2ccccc2)cc1,-9.97% (inactive)
14,CCCCCCCCCCCCN1C(=O)CSC1c1cccnc1 (stereo not drawn),-5.41% (inactive)
15,Cc1c(C(=O)N(Cc2ccccc2)Cc2cccnc2)cnn1-c1ccc(F)cc1,-11.7% (inactive)
16,Clc1ccc(-c2cc(-c3ccccn3)on2)c(Cl)c1,-77.9% (inactive)
17,CC(=O)Nc1ccc(OCC(=O)NCc2ccc(C)cc2)cc1,-12.3% (inactive)
18,COc1ccc(CS(=O)/C(Cl)=C(/Cl)C(=O)Nc2ccc(OC)nc2)cc1 (stereo not drawn),53.8% (active)
19,COc1ccc(CCNC(=O)C2CC3Cn4c(nc5cc(C)c(C)cc54)C3N2C)cc1 (stereo not drawn),13% (inactive)
20,O=S(=O)([N-]c1nc2ccccc2nc1-[n+]1ccc(Cc2ccccc2)cc1)c1ccc(Br)s1,-17.8% (inactive)
21,O=C(NCC1CCCO1)c1cc(-c2ccccc2)nc2ccccc12 (stereo not drawn),-4.98% (inactive)

row,Compound,signal enhancement
1,O=C(CCCOc1ccccc1)Nc1cccc(C(=O)O)c1,-14.6% (inactive)
2,C=CCC1(C#N)C(=S)NC(C)=C(C(=O)OCC)C1c1ccccc1 (stereo not drawn),9.19% (inactive)
3,FC(F)(F)c1nc(-c2ccccc2)ncc1-c1nnnn1-c1ccccc1,-9.19% (inactive)
4,O=C(CNCc1ccc(Cl)cc1)Nc1cccc(C(=O)O)c1,35.7% (active)
5,CCCSc1ncccc1C(=O)O,-7.45% (inactive)
6,CC(C)COC(=O)n1c(=O)oc2ccc(S(=O)(=O)N3CCCCC3)cc21,-7.89% (inactive)
7,Fc1ccc(Nc2nnns2)cc1,-6.61% (inactive)
8,C/C=C\C=C\C(=O)N1CC2(CC(c3cccc(NC(=O)/C(C)=C\C)c3)=NO2)C[C@H]1C(N)=O (stereo partly drawn),-14.1% (inactive)
9,COc1ccccc1CNC(=O)Cn1c(=O)oc2cc(Cl)ccc21,-8.67% (inactive)
10,N#Cc1ccc(Oc2ccc(C(F)(F)F)cc2NC(=O)c2ccc(F)cc2)cc1,-13.7% (inactive)
11,Cc1cc(C)cc(NS(=O)(=O)c2ccc(F)cc2)c1,-8.71% (inactive)
12,NC(=O)CC(NC(=O)Cc1cccc2ccccc12)c1ccc(NCc2cc(F)ccc2F)c([N+](=O)[O-])c1 (stereo not drawn),5.13% (inactive)
13,C/C(=N\NC(=O)c1nc(C)cc(C)n1)c1ccccc1,-2.38% (inactive)
14,CCCN(CCC)C(=S)Nc1cc(C(=O)OC)ccc1C(=O)OC,39.1% (active)
15,Cc1cc(NC(=O)OC(C)C)ccc1-c1ccc(NC(=O)OC(C)C)cc1C,0.08% (inactive)
16,Cn1c(CSCC(=O)Nc2ccccc2)nnc1SCc1ccccc1,-7.31% (inactive)
17,O=C(CCN1C(=O)c2ccccc2C1=O)NNC(=O)c1ccc(Cl)cc1Cl,-8.02% (inactive)
18,CCn1c(SCC(=O)N/N=C/c2ccncc2)nc2ccccc21,-15.7% (inactive)
19,COc1ccc(OC)c(NC(=O)N[C@H](Cc2ccccc2)C(=O)NN)c1,-4.05% (inactive)
20,Cn1nccc1NC(=O)Nc1ccc(OC(F)(F)F)cc1,-5.96% (inactive)
21,CC(C)CCNC(=O)C1CCC(CNc2c(N3CCC(C)CC3)c(=O)c2=O)CC1 (stereo not drawn),-5.11% (inactive)

row,Compound,signal enhancement
1,COc1ccc(NC(=S)Nc2ccccc2Cl)cn1,-15.3% (inactive)
2,CN(c1ccc(OCC(=O)NC2=NCCS2)cc1)S(=O)(=O)c1ccc(F)cc1,-0.06% (inactive)
3,O=C1C2C3C=CC(C3)C2C(=O)N1c1ccc(S(=O)(=O)Nc2nccs2)cc1 (stereo not drawn),-8.32% (inactive)
4,NC1=NC[C@@H](Cc2ccc(O)cc2)N1CC1CCCCC1,7.84% (inactive)
5,COc1ccc(CNC(=O)C(Cc2ccccc2)n2cccc2)cc1 (stereo not drawn),-4.92% (inactive)
6,Clc1ccc(CSc2nnc3c(n2)[nH]c2ccccc23)cc1,-10.6% (inactive)
7,O=C(Nc1ccc(N2CCOCC2)nc1)c1c(F)cccc1F,-15% (inactive)
8,O=C(CCC(=O)OCc1ccc(Cl)cc1)Nc1ccccc1,-8.79% (inactive)
9,CCCc1nc2oc3c(=O)[nH]cnc3c2c2c1COC(C)(C)C2,1.7% (inactive)
10,S=c1[nH]nc(-c2cccs2)n1/N=C/c1cn(-c2ccccc2)nc1-c1ccc(Cl)cc1,-7.25% (inactive)
11,COc1ccccc1NC(=O)c1cc(Cl)nc2ccccc12,-12.4% (inactive)
12,CCOC(=O)c1cc(C)nc(S(C)(=O)=O)c1C#N,-11% (inactive)
13,Nc1nc(NCC2CCCO2)nc(Nc2ccccc2F)c1[N+](=O)[O-] (stereo not drawn),1.79% (inactive)
14,CN(Cc1nc(-c2cnccn2)no1)Cc1n[nH]c2c1CCCCC2,-8.5% (inactive)
15,Nc1nc(Sc2ncccc2[N+](=O)[O-])n[nH]1,1.65% (inactive)
16,Cc1cc(=O)oc2cc(OCCC[n+]3ccccc3)ccc12,-9.35% (inactive)
17,CC(C)(C)c1cc(P(=O)(c2ccccc2)c2ccccc2)ccc1O,-14% (inactive)
18,CCc1cc2c(=O)c(-c3ccc(F)cc3)c(C(F)(F)F)oc2cc1OCC(=O)O,-6.75% (inactive)
19,CC1CN(c2nc(Nc3ccccc3)nc(N)c2[N+](=O)[O-])CC(C)O1 (stereo not drawn),-20.6% (inactive)
20,O=c1[nH]c2cccnc2n1-c1ccc([N+](=O)[O-])cc1,-12% (inactive)
21,CCC1(C)Cc2c(sc3nc(SC)[nH]c(=O)c23)CO1 (stereo not drawn),-9.94% (inactive)
